Measurements reported in ChEMBL document CHEMBL1131058, “Studies on quinazolines and 1,2,4-benzothiadiazine 1,1-dioxides. 8.1, 2 synthesis and pharmacological evaluation of tricyclic fused quinazolines and 1,2,4-benzothiadiazine 1,1-dioxides as potential alpha1-adrenoceptor antagonists” (J Med Chem, 1998).
pKi: −log10 of the molar value.

Legend:
[1] = Selectivity ratio for binding affinity towards alpha2 and alpha-1 adrenoceptors
Summary of the method: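 Ratio of α2 Ki ([³H]clonidine binding) to α1 Ki ([³H]prazosin binding), both measured in rat cortical membrane competition assays.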

D(3) dopamine receptor [2] = target: T1, D(3) dopamine receptor (Homo sapiens, UniProt P35462); test: Compound is evaluated for binding affinity towards recombinant human Dopamine receptor D3 using [3H]spiperone in CHO cells; assay type: cell-based
Summary of the method: (§1)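 Contract radioligand competition binding. Sources: 5-HT1 and 5-HT1A in rat brain cortex; 5-HT2 and σ2 in rat brain; σ in guinea pig brain; D2, rhD2 and rhD3 in CHO cells with [³H]spiperone; H1 in guinea pig lung with [³H]pyrilamine. Inhibition constants reported; no constant given where inhibition at 10 µM was below 50%.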

[3] = target: Alpha-2A adrenergic receptor (Homo sapiens) (UniProt P08913); test: Compound is evaluated for binding affinity towards Alpha-2A adrenergic receptor using [3H]MK912 at 10 uM
[4] = target: T2, Alpha-1A adrenergic receptor (Rattus norvegicus, UniProt P43140); test: Displacement of [3H]prazosin from Alpha-1A adrenergic receptor of rat submaxillary gland membranes; assay type: cell membranes, Membrane
T2 sequence (P43140 whole entry): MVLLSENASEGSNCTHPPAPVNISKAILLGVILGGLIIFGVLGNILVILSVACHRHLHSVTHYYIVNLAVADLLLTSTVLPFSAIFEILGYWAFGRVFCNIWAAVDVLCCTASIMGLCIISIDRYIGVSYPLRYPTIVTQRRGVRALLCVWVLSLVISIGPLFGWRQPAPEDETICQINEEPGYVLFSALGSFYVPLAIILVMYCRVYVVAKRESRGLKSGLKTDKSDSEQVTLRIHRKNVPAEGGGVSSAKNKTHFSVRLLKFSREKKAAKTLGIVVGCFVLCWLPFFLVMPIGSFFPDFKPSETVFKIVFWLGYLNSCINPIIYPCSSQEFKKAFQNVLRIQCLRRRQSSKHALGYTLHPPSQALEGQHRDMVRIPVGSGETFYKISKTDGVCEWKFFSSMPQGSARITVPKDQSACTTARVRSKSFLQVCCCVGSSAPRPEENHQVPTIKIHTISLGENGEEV
Summary of the method: (§2)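 Triplicate competition binding against 0.2-0.25 nM [³H]prazosin in Tris buffer pH 7.4, 30 min at room temperature. Competitor range 0.1-200 nM. Nonspecific binding defined with 10 µM phentolamine. Reaction stopped by GF/B filtration with two cold Tris washes. Membrane protein 300-400 µg per assay. Ki calculated from the data; mean ± SEM of 3-6 experiments.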

[5] = target: Serotonin 1 (5-HT1) receptor (Rattus norvegicus) (UniProt P28564+P30940+P19327+P28565); test: Compound is evaluated for binding affinity towards 5-hydroxytryptamine 1 receptor using [3H]5-HT in rat brain cortex at 10 uM; assay type: tissue-based
Summary of the method: (§3)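 Radioligand competition binding was done by an outside contract lab (Pan Lab). Inhibition constants (Ki) were derived from displacement of the stated tritiated ligand. Each compound was tested at 10 µM. Where inhibition at that concentration stayed below 50%, no Ki was reported.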

Histamine H1 receptor = Histamine H1 receptor (Cavia porcellus, UniProt P31389); test: Compound is evaluated for binding affinity towards Histamine H1 receptor using [3H]pyrilamine in guinea pig lung; assay type: tissue-based; summary of the method: as §1
D(2) dopamine receptor [6] = target: T3, D(2) dopamine receptor (Homo sapiens, UniProt P14416); test: Compound is evaluated for binding affinity towards Dopamine receptor D2 using [3H]spiperone in CHO cells; assay type: cell-based; summary of the method: as §1
[7] = target: Sodium channel alpha subunits; brain (Types I, II, III) (Rattus norvegicus) (UniProt P04775+P04774+P08104); test: Displacement of [3H]batrachotoxin from rat brain sodium channel at 10 uM; assay type: tissue-based; summary of the method: as §3
[8] = target: Alpha-2B adrenergic receptor (Homo sapiens) (UniProt P18089); test: Compound is evaluated for binding affinity towards Alpha-2B adrenergic receptor using [3H]yohimbine at 10 uM
[9] = target: T4, 5-hydroxytryptamine receptor 1A (Rattus norvegicus, UniProt P19327); test: Compound is evaluated for binding affinity towards 5-hydroxytryptamine 1A receptor using [3H]-8-OH- -DPAT in rat brain cortex; assay type: tissue-based; summary of the method: as §1
T4 sequence (P19327 whole entry): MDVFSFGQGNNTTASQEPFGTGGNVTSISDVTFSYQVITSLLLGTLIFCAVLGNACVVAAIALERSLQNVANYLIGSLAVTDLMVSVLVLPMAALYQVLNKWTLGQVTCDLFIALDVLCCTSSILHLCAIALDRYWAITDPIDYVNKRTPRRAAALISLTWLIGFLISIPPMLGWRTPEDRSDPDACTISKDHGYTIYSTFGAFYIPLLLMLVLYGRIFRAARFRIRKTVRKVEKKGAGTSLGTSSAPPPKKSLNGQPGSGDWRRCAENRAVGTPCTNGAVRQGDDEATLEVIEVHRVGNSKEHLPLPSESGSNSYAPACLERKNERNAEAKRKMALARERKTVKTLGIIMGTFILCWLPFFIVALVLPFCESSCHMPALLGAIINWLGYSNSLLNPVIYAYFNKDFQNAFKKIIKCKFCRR

D(2) dopamine receptor [10] = target: T3, D(2) dopamine receptor; test: Compound is evaluated for binding affinity towards recombinant human Dopamine receptor D2 using [3H]spiperone in CHO cells; assay type: cell-based; summary of the method: as §1
Sigma 2 receptor [11] = test: (§4) Binding affinity towards Sigma 2 receptor using [3H]ifenprodil in rat brain; assay type: tissue-based; settings: concentration not given here; summary of the method: as §3
[12] = target: Serotonin 2 (5-HT2) receptor (Rattus norvegicus, UniProt P30994+P08909+P14842); test: Compound is evaluated for binding affinity towards 5-hydroxytryptamine 2 receptor using [3H]ketanserin in rat brain; assay type: tissue-based; summary of the method: as §1
[13] = target: T5, Alpha-1B adrenergic receptor (Rattus norvegicus, UniProt P15823); test: Displacement of [3H]prazosin from Alpha-1B adrenergic receptor of rat liver membrane; summary of the method: as §2
T5 sequence (P15823 whole entry): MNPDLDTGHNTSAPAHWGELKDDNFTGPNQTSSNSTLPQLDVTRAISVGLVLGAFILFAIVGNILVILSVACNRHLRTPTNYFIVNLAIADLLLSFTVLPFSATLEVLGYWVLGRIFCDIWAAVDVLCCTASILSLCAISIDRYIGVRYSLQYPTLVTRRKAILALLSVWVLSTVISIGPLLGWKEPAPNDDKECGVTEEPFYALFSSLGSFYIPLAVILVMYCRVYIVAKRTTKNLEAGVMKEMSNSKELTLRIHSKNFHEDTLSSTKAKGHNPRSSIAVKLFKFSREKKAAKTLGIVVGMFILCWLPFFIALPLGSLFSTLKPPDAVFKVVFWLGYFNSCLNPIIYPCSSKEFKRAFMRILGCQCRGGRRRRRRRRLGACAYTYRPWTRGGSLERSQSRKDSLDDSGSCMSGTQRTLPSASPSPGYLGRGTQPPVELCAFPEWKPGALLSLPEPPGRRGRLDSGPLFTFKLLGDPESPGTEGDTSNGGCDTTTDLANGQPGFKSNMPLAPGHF

Sigma 2 receptor [14] = test: as §4; assay type: tissue-based; summary of the method: as §1
[15] = target: T6, Alpha-2B adrenergic receptor (Homo sapiens, UniProt P18089); test: Compound is evaluated for binding affinity towards Alpha-2B adrenergic receptor using [3H]yohimbine
T6 sequence (P18089 whole entry): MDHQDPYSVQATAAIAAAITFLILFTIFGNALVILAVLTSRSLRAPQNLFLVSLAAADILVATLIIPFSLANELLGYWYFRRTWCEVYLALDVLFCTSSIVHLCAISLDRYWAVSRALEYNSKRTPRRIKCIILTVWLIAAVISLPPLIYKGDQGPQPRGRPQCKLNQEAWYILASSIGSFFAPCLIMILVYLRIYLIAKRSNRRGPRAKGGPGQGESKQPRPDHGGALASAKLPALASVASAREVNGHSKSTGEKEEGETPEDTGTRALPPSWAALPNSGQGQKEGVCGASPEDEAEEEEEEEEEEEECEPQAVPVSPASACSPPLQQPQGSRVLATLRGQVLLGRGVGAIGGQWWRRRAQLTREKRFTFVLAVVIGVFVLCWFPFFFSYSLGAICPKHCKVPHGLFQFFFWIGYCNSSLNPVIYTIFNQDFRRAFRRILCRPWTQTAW

D(3) dopamine receptor [16] = target: T1, D(3) dopamine receptor; test: Compound is evaluated for binding affinity towards recombinant human Dopamine receptor D3 using [3H]spiperone in CHO cells at 10 uM; assay type: cell-based
Summary of the method: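 Single-concentration screen at 10 µM in contract radioligand binding assays. Records whether inhibition of specific radioligand binding stayed below 50%.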

[17] = target: T7, Alpha-2A adrenergic receptor (Homo sapiens, UniProt P08913); test: Compound is evaluated for binding affinity towards Alpha-2A adrenergic receptor using [3H]MK912
T7 sequence (P08913 whole entry): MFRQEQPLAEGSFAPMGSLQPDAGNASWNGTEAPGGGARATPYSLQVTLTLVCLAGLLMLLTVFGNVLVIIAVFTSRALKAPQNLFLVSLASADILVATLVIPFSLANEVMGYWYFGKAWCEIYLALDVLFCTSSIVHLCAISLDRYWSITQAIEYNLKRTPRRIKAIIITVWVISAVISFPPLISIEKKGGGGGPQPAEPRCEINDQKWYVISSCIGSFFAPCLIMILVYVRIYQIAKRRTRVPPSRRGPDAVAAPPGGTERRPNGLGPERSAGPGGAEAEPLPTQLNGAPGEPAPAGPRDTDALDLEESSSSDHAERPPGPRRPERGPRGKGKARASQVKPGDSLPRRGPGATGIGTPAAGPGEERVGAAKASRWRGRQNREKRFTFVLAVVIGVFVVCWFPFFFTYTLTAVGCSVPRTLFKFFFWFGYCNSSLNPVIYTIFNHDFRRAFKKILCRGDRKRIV

[18] = target: Serotonin 1 (5-HT1) receptor (Rattus norvegicus, UniProt P28564+P30940+P19327+P28565); test: Compound is evaluated for binding affinity towards 5-hydroxytryptamine 1 receptor using [3H]5-HT in rat brain cortex; assay type: tissue-based; summary of the method: as §1
D(2) dopamine receptor [19] = target: T3, D(2) dopamine receptor; test: Compound is evaluated for binding affinity towards Dopamine receptor D2 using [3H]spiperone in CHO cells at 10 uM; assay type: cell-based
[20] = target: Sodium channel alpha subunits; brain (Types I, II, III) (Rattus norvegicus, UniProt P04775+P04774+P08104); test: Displacement of [3H]batrachotoxin from rat brain sodium channel; assay type: tissue-based; summary of the method: as §3

T3 sequence (P14416 whole entry): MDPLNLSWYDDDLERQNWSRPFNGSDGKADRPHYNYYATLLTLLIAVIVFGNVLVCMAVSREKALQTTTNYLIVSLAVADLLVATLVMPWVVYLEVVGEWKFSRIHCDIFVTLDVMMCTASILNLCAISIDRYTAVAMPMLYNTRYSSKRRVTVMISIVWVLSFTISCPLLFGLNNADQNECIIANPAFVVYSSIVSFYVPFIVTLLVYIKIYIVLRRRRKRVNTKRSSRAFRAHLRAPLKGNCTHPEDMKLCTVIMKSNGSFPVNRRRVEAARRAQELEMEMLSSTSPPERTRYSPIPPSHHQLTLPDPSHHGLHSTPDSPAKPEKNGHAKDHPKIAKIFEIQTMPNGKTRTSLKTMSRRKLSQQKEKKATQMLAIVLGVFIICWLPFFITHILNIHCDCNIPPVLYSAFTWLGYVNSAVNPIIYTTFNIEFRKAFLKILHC
T1 sequence (P35462 whole entry): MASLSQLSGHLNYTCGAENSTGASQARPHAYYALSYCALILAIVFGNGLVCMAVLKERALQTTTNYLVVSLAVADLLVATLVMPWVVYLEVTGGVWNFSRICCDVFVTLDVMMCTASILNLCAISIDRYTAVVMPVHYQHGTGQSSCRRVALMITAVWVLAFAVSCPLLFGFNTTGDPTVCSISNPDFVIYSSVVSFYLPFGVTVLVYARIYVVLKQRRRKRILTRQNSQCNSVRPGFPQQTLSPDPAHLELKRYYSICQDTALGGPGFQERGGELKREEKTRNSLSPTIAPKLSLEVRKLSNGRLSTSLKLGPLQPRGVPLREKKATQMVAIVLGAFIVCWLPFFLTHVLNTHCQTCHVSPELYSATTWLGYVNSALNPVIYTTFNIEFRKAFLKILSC
Histamine H1 receptor, sequence (P31389 whole entry): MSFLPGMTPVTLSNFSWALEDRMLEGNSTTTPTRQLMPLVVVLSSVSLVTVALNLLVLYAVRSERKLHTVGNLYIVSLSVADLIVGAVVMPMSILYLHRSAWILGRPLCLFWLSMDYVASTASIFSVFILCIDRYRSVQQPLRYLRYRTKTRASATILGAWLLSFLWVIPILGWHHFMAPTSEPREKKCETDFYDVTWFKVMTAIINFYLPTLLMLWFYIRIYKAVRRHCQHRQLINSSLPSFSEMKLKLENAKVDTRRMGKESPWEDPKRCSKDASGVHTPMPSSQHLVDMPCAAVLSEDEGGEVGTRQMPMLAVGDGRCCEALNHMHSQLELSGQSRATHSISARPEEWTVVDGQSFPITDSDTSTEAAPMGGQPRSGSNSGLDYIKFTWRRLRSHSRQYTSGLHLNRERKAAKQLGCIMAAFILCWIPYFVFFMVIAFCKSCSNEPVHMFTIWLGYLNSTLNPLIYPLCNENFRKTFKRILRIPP

Compound | Ratio [1] | pKi [4] | pKi (Histamine H1 receptor) | pKi [9] | pKi (D(2) dopamine receptor [10]) | Ki [12] [nM] | pKi [13] | also measured
COc1ccccc1N1CCN(CC2CN=C3c4ccccc4NC(=O)N32)CC1 (stereo not drawn) | 2820 | 9.59 | 5.63 | 6.81 | 6.62 | 377 | 9.17 | pKi (D(3) dopamine receptor [2]): 6.01; inhibition [3]: < 50%; inhibition [5]: < 50%; pKi (D(2) dopamine receptor [6]): 6.80; inhibition [7]: < 50%; inhibition [8]: < 50%; inhibition (Sigma 2 receptor [11]): < 50%
COc1ccccc1N1CCN(CCn2c(=O)[nH]c3ccccc3c2=O)CC1 | 6400 | 9.30 | 6.16 | 7.80 | 6.88 | 180 | 8.96 | pKi (Sigma 2 receptor [14]): 5.60; pKi [15]: 7.25; pKi (D(3) dopamine receptor [16]): 7.14; pKi [17]: 5.74; Ki [18]: 1510 nM; pKi (D(2) dopamine receptor [19]): 7.49; Ki [20]: 3680 nM
